Series [1] in a line: Lipophilicity, log kw in methanol aqueous system at pH 3.5. The series is classed as physicochemical. The procedure, abridged:
(§1)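 RP-HPLC on an octadecyl silica column (150 × 4.6 mm, 5 µm) at 22 ± 1 °C, flow 1.0 mL min⁻¹, UV detection at 254 nm. Mobile phase was methanol, acetonitrile or dioxane with water and 0.01 M phosphate buffer pH 3.5 containing 0.05 M DEA. log k_W was extrapolated to pure water by regression.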

For series [2], the system named is HeLa. The series can be described thus: Antiproliferative activity against human HeLa cells assessed as cell viability at 50 uM by MTT assay. It counts as functional. The conditions noted are these: read-out: Activity. The procedure, abridged: (§2)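 Log-phase cells, kept in supplemented RPMI 1640 (HSF in DMEM/10% FBS) at 37 °C, 5% CO2, were exposed 24 h to 1, 50 or 100 µM compound from DMSO. They were washed, given 0.5 mg/mL MTT in HEPES buffer pH 7.4 for 45 min at 37 °C, and formazan was dissolved in DMSO and read at 570 nm. Values are % viability versus control from three independent measurements.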

The test system of series [3] is HeLa. The series can be described thus: Antiproliferative activity against human HeLa cells assessed as cell viability at 100 uM by MTT assay. The series is classed as functional. The conditions noted are these: read-out: Activity. The procedure, abridged:
as §2
For orientation: Tetrazolium dyes change colour on reduction, which living cells bring about.

Series [4] is described as follows: Antiproliferative activity against human skin fibroblast assessed as cell viability at 1 uM by MTT assay. The series is classed as cell-based. The conditions noted are these: human skin fibroblasts, read-out: Activity. The procedure, abridged: as §2
Series [5] is described as follows: Lipophilicity, log kw in acetonitrile aqueous system at pH 3.5. It counts as physicochemical. The procedure, abridged:
as §1

The nature of series [6]: Antiproliferative activity against human skin fibroblast assessed as cell viability at 100 uM by MTT assay. The conditions noted are these: human skin fibroblasts, read-out: Activity. The series is classed as cell-based. The procedure, abridged: (§3)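 MTT viability assay on primary human skin fibroblasts grown in DMEM with 10% FBS and penicillin/streptomycin. Compounds were dissolved in DMSO and given at 1, 50 or 100 µM for 24 h. Cells were washed in HEPES-buffered medium (pH 7.4) and then given MTT 0.5 mg mL⁻¹ for 45 min at 37 °C. Formazan was dissolved in DMSO and read at 570 nm. Viability is % of control; three independent measurements.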

Series [7] in a line: Antiproliferative activity against human RPMI cells assessed as cell viability at 1 uM by MTT assay. It counts as functional. As to conditions: read-out: Activity. The procedure, abridged: as §2
A short description of series [8]: Antiproliferative activity against human skin fibroblast assessed as cell viability at 50 uM by MTT assay. The series is classed as cell-based. The conditions noted are these: human skin fibroblasts, read-out: Activity. The procedure, abridged: as §3
Series [9] relates to HeLa. The series is described as follows: Antiproliferative activity against human HeLa cells assessed as cell viability at 1 uM by MTT assay. It counts as functional. The conditions noted are these: read-out: Activity. The procedure, abridged:
as §2

Series [10] is described as follows: Antiproliferative activity against human RPMI cells assessed as cell viability at 100 uM by MTT assay. The series is classed as functional. The conditions noted are these: read-out: Activity. The procedure, abridged: as §2
A short description of series [11]: Antiproliferative activity against human RPMI cells assessed as cell viability at 50 uM by MTT assay. It counts as functional. The conditions noted are these: read-out: Activity. The procedure, abridged: as §2
A short description of series [12]: Lipophilicity, log kw in dioxane aqueous system at pH 3.5. The conditions noted are these: buffer. It counts as physicochemical. The procedure, abridged: as §1

Take `Cc1ccc(N2CCn3c(COc4ccc(Cl)cc4)nnc32)cc1`: the logKw in series [1] amounted to 4.27; in series [5], 3.04; in [12], 3.55. For the same molecule, the viability at 50 µM in the series on HeLa [2] came to 78.3%; in [8], 68.4%; in series [11], 39.5%. Further, the viability at 100 µM in the series with HeLa [3] turned out to be 77.9%; in series [6], 64.7%; in [10], 39.9%. Moreover, the viability at 1 µM in series [4] is 88.1%; in series [7], 104%; with HeLa [9] it was 89%.

As for `Clc1ccc(N2CCn3cnnc32)cc1Cl`, the values for the logKw in series [1], in [5] and in series [12] were 2.92, 2.11 and 2.49, respectively.

Take `c1ccc(N2CCn3cnnc32)cc1`: the logKw stood at 1.62 in series [1], 1.37 in series [5] and 1.16 in [12]. Further, the viability at 50 µM in the series on HeLa [2] came to 75.4%; in [8], 89.5%; in series [11], 102%. The viability at 100 µM in the series on HeLa [3] came out at 72.8%; in series [6], 85.6%; in [10], 97.6%. For the same molecule, the viability at 1 µM stood at 97.6% in [4], 99.3% in series [7] and 73.2% with HeLa [9].

Regarding `COc1ccc(N2CCn3c(COc4ccc(Cl)cc4)nnc32)cc1`, the logKw worked out at 1.88 in series [1], 1.54 in series [5] and 1.52 in series [12]. Besides, the values for the viability at 50 µM (in the series with HeLa [2]; in series [8]; in series [11]) were 72.1%, 67.1% and 98.4%, respectively. The viability at 100 µM was 68.9% in the series with HeLa [3], 64.6% in series [6] and 94.9% in series [10]. Moreover, the viability at 1 µM in series [4] turned out to be 80.3%; in series [7] it was 99.7%; with HeLa [9], 81.5%.

For the molecule `Clc1ccc(N2CCn3cnnc32)cc1`, the logKw in [1] came out at 2.19; in [5], 2.7; in series [12], 1.89. In addition, the viability at 50 µM in the series with HeLa [2] is 67.6%; in series [8], 90.9%; in series [11], 96.9%. Besides, the viability at 100 µM with HeLa [3] was 68.4%; in [6] it was 90.7%; in [10], 87.5%. Further, the viability at 1 µM was found to be 101% in series [4], 104% in [7] and 77.9% in the series on HeLa [9].
